Screening results: PubChem BioAssay, several laboratories
Hits are enriched below; roughly 2.9% of the tested compounds scored in any of these assays.
DNA FID counter: displaces DNA intercalator in HCV helicase counter-screen | inhibition, % at 7.9 µM | hit rate 0.17% among 290,000 | AID 1845 | DNA fluorescent intercalator displacement, fluorescence; in the data active = inhibition above about 37%;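 also: 0% = vehicle and 100% = reference compound; higher means more ethidium bromide displaced from hairpin DNA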
SUMO Mot1 rescue: SUMOylation pathway inhibition by Mot1-301 growth rescue. S. cerevisiae Mot1-301 growth rescue, ATP luminescence, 38.5C; percent above DMSO median, 100 means doubled. growth rescue, % at 18.8 µM. hit rate 1% among 320,000. AID 2716;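 active = every valid replicate shows activation above 250% relative to neutral control wells; inactive = the rest, any valid replicate at or below 250%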;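 also: OY570 slx delta 5 strain wells were the positive control but not used for scaling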
SUMO HTRF inh: SUMOylation inhibition | HTRF SUMOylation assay, SAE1/SAE2 + UBC9, in vitro | inhibition, % at 35 µM | hit rate 0.36% among 290,000 | AID 2006; in the data active = inhibition above about 50%, passing the limit was not always enough
Target sequence (P63279 whole entry, looked up): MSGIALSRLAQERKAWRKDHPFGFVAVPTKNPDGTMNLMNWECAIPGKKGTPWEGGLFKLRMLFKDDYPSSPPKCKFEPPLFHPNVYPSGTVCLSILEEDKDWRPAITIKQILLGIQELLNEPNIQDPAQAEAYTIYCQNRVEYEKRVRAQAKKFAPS
VIM-2 inhibitor: inhibitors of Pseudomonas aeruginosa VIM-2 metallo-beta-lactamase. inhibition, % at 5.6 µM. hit rate 0.89% among 290,000. purified VIM-2, nitrocefin hydrolysis, epi-absorbance fluorescence;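 active = inhibition above the mean of all tested compounds plus 3 SD, cutoff set per screening run, cut at about 7.5% in these data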;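 also: red hydrolysis product quenches plate fluorescence so inhibitors raise well fluorescence; 0% = enzyme with DMSO and 100% = DMSO without enzyme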
NALP1 inh: inhibitors of NALP1 inflammasome in yeast; inhibition, % at 10 µM; S. cerevisiae NALP1/ASC/caspase-1 growth, X-gal OD620, 72 h; AID 2071; hit rate 0.61% among 280,000; in the data active = inhibition mostly above about 24%, no sharp cut-off; inactive = mostly below about 32%
IMP-1 inh: inhibitors of Pseudomonas aeruginosa IMP-1 metallo-beta-lactamase; purified IMP-1, nitrocefin hydrolysis, epi-absorbance fluorescence; inhibition, % at 5.6 µM; hit rate 0.45% among 290,000;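 active = inhibition above the mean plus 3 SD of all compounds in the same screening run, cut at about 4.5% in these data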;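 also: 0% = IMP-1 with DMSO and 100% = DMSO wells lacking enzyme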
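Test system: recombinant IMP-1 enzyme, purified / Medium: HEPES buffer pH 7.1 with ZnSO4 and Brij 35 / Doses: single dose, 5.6 µM / Times: 25 °C, 15 min preincubation, 25 min reaction / Detection: Epi-absorbance via hydrolysed-nitrocefin quenching of white-plate fluorescence, 480/530 nm, EDTA stop / Evaluation: percent inhibition from optical density relative to buffer-blank wells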
Starred values were filed as active, the others as inactive; i = inactive; · = not tested or not shown; + = active, no number.

SMILES | DNA FID counter | SUMO Mot1 rescue | SUMO HTRF inh | VIM-2 inhibitor | NALP1 inh | IMP-1 inh
CC(C)(C)C(=O)/C(=C\c1ccc([N+](=O)[O-])cc1)n1cncn1 | 3 | 330* | -40 | -3 | 55* | -2
CN(C)C(=S)Nc1cccc(-c2n[nH]c(=S)o2)c1 | 0 | 15 | 6 | -2 | -7 | -2
Cc1cc(C)n(CC(=O)N/N=C/c2ccc3c(c2)OCO3)n1 | -2 | 56 | 10 | -3 | -1 | -3
CC(C)c1ccc(CNC(=O)C(=O)NCCCn2ccnc2)cc1 | -1 | -6 | 8 | -1 | 0 | 30*
CCOc1ccc(C(C)=O)cc1Cn1nc(C(=O)O)c2ccccc2c1=O | -24 | 0 | 19 | 9.8* | -7 | -3
COc1ccc(-n2c(SCC(=O)Nc3cccc4ccccc34)nc(O)cc2=O)cc1 | -2 | 320* | 6 | 0 | -9 | -2
CC1CC(C)CN(S(=O)(=O)c2ccc(C(=O)N3CC(C)OC(C)C3)cc2)C1 (centres undefined) | -38 | 15 | -6 | 0 | 9 | -3
Cc1nn2c(N3CCCC3)c3c(nc2c1-c1ccccc1)CCC3 | -4 | 13 | 34 | 4 | · | 0
NCCC(=O)N1c2ccccc2Sc2ccccc21 | 1 | -1 | 2 | -1 | 36* | -1
CC(OC(=O)c1cccs1)C(=O)NC1CC1 (centres undefined) | -3 | -1 | -16 | -3 | 1 | -2
Cc1ccc[n+](CC(=O)Nc2cc(C(F)(F)F)ccc2Cl)c1 | 4 | 8 | -8 | -3 | 24 | -2
CCN(CC)CCCNC(=O)c1ccc(N2CCCCC2)c(NS(=O)(=O)c2ccc(C)cc2)c1 | 51* | 15 | 6 | 4 | 24* | -1
CCCc1nnc(SCC(=O)N2CCCCC2C)n1CCCOC (centres undefined) | -6 | -5 | 7 | -1 | 3 | -2
CC(=O)NNC(=O)CN1C(=O)/C(=C/c2ccccc2)SC1=S | -3 | 711 | 26 | 5 | · | 9.6*
O=Cc1cc(N=Nc2cccc(C(=O)O)c2)ccc1O | 4 | 2 | 6 | -4 | 6 | 13*
COc1ccc(CNC(=O)[C@H](C)N2C(=O)N3CCc4c([nH]c5ccccc45)[C@@]3(C)C2=O)cc1OC | -30 | -16 | -11 | 2 | -4 | -1
CCOc1ccc(C(C)=O)cc1CN1C(=O)NC2(CCCCCCC2)C1=O | -28 | 1 | -1 | -1 | 1 | -3
Cc1ccc2cc3cc(C(=O)NCCCN4CC(C)CC(C)C4)oc3nc2c1 (centres undefined) | 22 | 6 | 28 | 10* | 25 | -2
CCOC(=O)c1cnc2c(cnn2C)c1NCCC#N | 0 | 2 | 24 | 1 | 28 | 0
COc1ccc(CCNC(=O)CSc2nnnn2-c2ccc(OC)c(OC)c2)cc1OC | -22 | 7 | 8 | -1 | 4 | -3
CC(=O)c1ccc(NC(=O)CSc2nnc(NC(=O)c3ccco3)s2)cc1 | -2 | -11 | 13 | 0 | 1 | -3
Cc1c(CC(=O)N[C@@H](C)C(=O)O)c(=O)oc2c(C)c3occ(-c4ccccc4)c3cc12 | -15 | -16 | 24 | 10* | 1 | -2
COc1ccc(C)cc1S(=O)(=O)N1CCN(C)CC1c1ccccc1 (centres undefined) | · | -21 | · | · | · | ·
Cc1cc(N2C(=O)C(O)=C(C(=O)c3ccc(C)o3)C2c2cccc(Oc3ccccc3)c2)no1 (centres undefined) | -41 | 17 | -3 | -2 | 38* | -1
CN(C)n1cnc2ccsc2c1=O | -1 | -8 | 25 | -1 | 30* | -1
SMILES | DNA FID counter | SUMO Mot1 rescue | SUMO HTRF inh | VIM-2 inhibitor | NALP1 inh | IMP-1 inh
O=C1NC(=Nc2ccccc2)S/C1=C\c1cccn1-c1ccccc1 | -3 | · | 18 | -3 | 39* | -5
COc1cc(OC)c(NS(=O)(=O)c2ccc3c(c2)NC(=O)CO3)cc1Cl | -9 | 3 | 6 | -1 | -14 | -2
Cc1ccc2nc(C(Cl)(Cl)Cl)nc(N/N=C/c3ccncc3)c2c1 | -4 | -5 | 1 | 11* | 22 | -3
COc1ccc(/C=C2\SC(=O)N(CC(=O)NNC(=O)c3ccccc3O)C2=O)cc1 | -5 | -5 | 56* | -4 | 0 | -3
S=c1[nH]nc(-c2ccc(Cl)cc2)n1CCCN1CCOCC1 | -1 | -19 | 10 | 8.4* | -13 | -3
COc1ccc(CNC(=O)Cn2nc(C)c3c(C)n(-c4ccc(C)cc4)nc3c2=O)cc1OC | -30 | 10 | · | 0 | 22 | 0
Cc1ccc(NC(=O)C(CC(C)C)NC(N)=O)cc1 (centres undefined) | -2 | 6 | -6 | -3 | 22 | -3
CCOC(=O)C1CCCN(C2=NC(=O)/C(=C/c3ccc(O)c(OCC)c3)S2)C1 (centres undefined) | -32 | -28 | 24 | 8.9* | 3 | -1
CCOC(=O)CN1C(c2ccc(O)cc2)Nc2ccc(Br)cc2C1c1ccccc1 (centres undefined) | -16 | 17 | -23 | -1 | 24 | -1
CC(C)CC(=O)Nc1ccc2oc(-c3cccnc3)nc2c1 | -16 | -7 | 53* | -4 | 25 | -1
CCOc1ccc(CSC2=NCCN2)cc1[N+](=O)[O-] | 5 | i | 1 | 0 | 36 | -2
CN(C)/C=N/c1ncn(-c2ncc(C(F)(F)F)cc2Cl)n1 | -1 | 1 | 13 | -4 | 10 | 1
O=C(CCC1CCCC1)c1c(O)c2ccccc2oc1=O | -4 | -1 | 15 | -2 | 40* | -3
CCOC(=O)c1cc(NC(=O)N(C(C)C)C(C)C)c(C)nc1C | 2 | -18 | 17 | -4 | 12 | -4
O=C(O)C1C2C=CC3(O2)C1C(=O)N1c2ccccc2C2OCCC2C13 (centres undefined) | 2 | 86 | 6 | 11* | 2 | 1
O=C(/C=C/c1cccc([N+](=O)[O-])c1)c1ccco1 | 5 | -15 | 11 | 2 | 47* | -3
O=[N+]([O-])c1cc(C(F)(F)F)ccc1NC1CCN(Cc2ccccc2)C1 (centres undefined) | 19 | 262* | -7 | -2 | 4 | -3
CCOC(=O)N1CCN(C2=C(NS(=O)(=O)c3ccccc3)C(=O)c3ccccc3C2=O)CC1 | -1 | 28 | 35 | 9.4* | -1 | -2
Cc1cccc(N2CCN(c3ccc(N4C(=O)CCCC4=O)cc3[N+](=O)[O-])CC2C)c1 (centres undefined) | -4 | 415* | 1 | 0 | 30 | -2
Cc1cc(C)cc(C(=O)Nc2cccc(NC(=O)c3ccco3)c2)c1 | -29 | -7 | 10 | 0 | 26 | 0
Cc1nc(NC2=NCN(CCc3ccccc3)CN2)nc2ccccc12 | · | · | 1 | · | 37* | ·
COC(=O)[C@H]1C[C@H](C(=O)O)[C@@H](C)C1(C)C | · | 6 | · | · | · | ·
CCN1C(=O)/C(=C\c2cccc(OC(=O)c3ccco3)c2)SC1=S | -2 | 321* | 0 | -3 | -2 | 0
O=C1c2ccccc2C(=O)N1Nc1ccc([N+](=O)[O-])cc1[N+](=O)[O-] | 8 | 15 | -9 | -1 | 19 | 4.5*
